One data set is described as follows: Lipophilicity, log P of the compound. Format: physicochemical. The settings on record: octanol/water. In short, it runs like this:
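Shake-flask partition between mutually pre-saturated octanol and water (at least 24 h pre-saturation). Compound dissolved at 10 mM in water-saturated octanol; water/octanol volume ratio set by preliminary runs according to polarity. Phases centrifuged 3000 rpm, 5 min; diluted octanol aliquot read by UV absorbance at λmax (range 0.2-1). Water concentration obtained by difference; log P from volume ratio; triplicates.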
In turn, `CCCc1ccccc1` gave a logP of 3.7.

The nature of another data set: Octanol/water partition co-efficient, log P of compound by UV-spectrophotometry-based shake-flask method. Format: physicochemical.
Settings: not given
An outline of the steps: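 Shake-flask partition between octanol and water, each pre-saturated with the other phase for at least 24 h. Compound dissolved at 10 mM in water-saturated octanol; water/octanol volume ratio set from preliminary runs according to polarity. Phases centrifuged 3000 rpm, 5 min. Diluted octanol phase read by UV absorbance at λmax, absorbance kept within 0.2-1. Water concentration obtained by difference; log P from the volume ratio. Triplicates.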
`CS(=O)(=O)c1ccc([N+](=O)[O-])cc1` registered a logP of 0.61.

In turn, `O=[N+]([O-])c1ccc(C(F)F)cc1` yielded a logP of 2.12.

`Cc1ccc(C(F)F)cc1` had a lipophilicity (logP) of 2.94.

For the compound `C[S+]([O-])CCc1ccccc1` (centres undefined), the logP is 0.63.

Compound `COc1ccc(C(F)F)cc1` yielded a logP of 2.61.

`FC(F)c1ccc(Br)cc1` displayed a logP of 2.78.

In the case of `COC(=O)c1ccccc1` [METHYL BENZOATE], the logP came out at 2.27.

As for `[O-][S+](CCc1ccccc1)C(F)F` (centres undefined), the log partition coefficient (logP) turned out to be 1.42.

Consider `N#Cc1ccc(C(F)F)cc1`, for which the lipophilicity (logP) came to 1.75.

For the compound `Cc1ccc(C#N)cc1`, the logP turned out to be 2.

In the case of `COCCc1ccccc1`, the logP came to 2.23.

Consider `FC(F)c1ccccc1`, for which the logP was 2.4.

`FC(F)OCCc1ccccc1`: the logP was found to be 3.16.

On to `FC(F)CCc1ccccc1`, for which the logP is 3.02.

As for `CN1C(=O)c2ccccc2C1=O`, the logP was found to be 1.33.

Compound `O=S(=O)(CCc1ccccc1)C(F)F` had a lipophilicity (logP) of 1.87.

With `O=[N+]([O-])c1ccc(S(=O)(=O)C(F)F)cc1`, the lipophilicity (logP) is 1.7.

Compound `CS(=O)(=O)CCc1ccccc1` gave a lipophilicity (logP) of 0.82.

Compound `O=C(OC(F)F)c1ccccc1` gave a logP of 2.66.

As to `C[S+]([O-])c1ccc([N+](=O)[O-])cc1` (centres undefined), the logP is 0.49.

The compound `Cc1ccc(C)cc1` [P-XYLENE] returned a logP of 3.08.

Turning to `COc1ccc(C)cc1`, the logP turned out to be 2.67.

In turn, `CSCCc1ccccc1` showed a logP of 2.95.

`O=[N+]([O-])c1ccc([S+]([O-])C(F)F)cc1` (centres undefined) came in with a logP of 1.37.

`FC(F)SCCc1ccccc1` showed a logP of 3.16.

For the compound `Cc1ccc(Br)cc1`, the log partition coefficient (logP) was 2.91.

`O=C1c2ccccc2C(=O)N1C(F)F` returned a logP of 1.53.

With `Cc1ccc([N+](=O)[O-])cc1` [4-NITROTOLUENE], the logP is 2.35.
